According to ChEMBL document CHEMBL1125234, “Novel pyrrolo[2,3-d]pyrimidine antifolates: synthesis and antitumor activities” (J Med Chem, 1991):
≈ marks a conversion by molar mass, not a printed value.

Assays:
[1] = In vitro growth inhibitory activity against KB human epidermoid carcinoma cells.; format: functional
How it was run: (§1)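 Cells seeded at 1 × 10^4 cells/mL in 96-well plates, MEM with 10% fetal calf serum, 37 °C, 5% CO₂, 24 h. Antifolate added in 10% MEM at final 0.15-80 ng/mL, then culture continued 72 h at 37 °C. Cell number estimated by MTT; IC50 taken as concentration giving 50% growth inhibition. Means ± SE of three experiments.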

A549 = test: In vitro growth inhibitory activity against A549 human nonsmall cell lung carcinoma cells.; format: functional, cell-based; how it was run: as §1

Compound | IC50 (A549) [ng/mL] | IC50 [1] [ng/mL]
Nc1nc(N)c2c(n1)NCC2CCCc1ccc(C(=O)N[C@H](CCC(=O)O)C(=O)O)cc1 (stereo not given in full) | 4.9 (≈ 11.1 nM) | 0.49 (≈ 1.11 nM)
CN(Cc1cnc2nc(N)nc(N)c2n1)c1ccc(C(=O)N[C@@H](CCC(=O)O)C(=O)O)cc1 [METHOTREXATE] | 35 (≈ 77 nM) | 5.02 (≈ 11 nM)

Continued, in another order:

IC50 (A549) [ng/mL] | Compound | IC50 [1] [ng/mL]
2.3 (≈ 5.06 nM) | CC(CCc1c[nH]c2nc(N)nc(N)c12)c1ccc(C(=O)N[C@H](CCC(=O)O)C(=O)O)cc1 (stereo not given in full) | 0.59 (≈ 1.3 nM)
1.6 (≈ 3.5 nM) | CC(CCC1CNc2nc(N)nc(N)c21)c1ccc(C(=O)N[C@H](CCC(=O)O)C(=O)O)cc1 (stereo not given in full) | 0.3 (≈ 0.657 nM)
4.5 (≈ 10.2 nM) | Nc1nc(N)c2c(CCCc3ccc(C(=O)N[C@H](CCC(=O)O)C(=O)O)cc3)c[nH]c2n1 | 0.27 (≈ 0.613 nM)
